Reference: ChEMBL document CHEMBL3227978, “Azetidine derivatives of tricyclic antidepressant agents” (J Med Chem, 1979)
Activity calls are given as the source filed them. No cut-off for these calls is given here.

Test system: Mus musculus
Assay: Anticonvulsant activity in po dosed ICEM:CET (SPF Caw) mouse assessed as antagonism of pentylenetetrazole-induced flexor-extensor tonic convulsions administered via gavage 30 mins before pentylenetetrazole challenge
Assay type: functional
Details: Mus musculus, ICEM:CET(SPF Caw), po; read-out: ED50
Outline: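 Male mice, 18-22 g, dosed orally by gavage in 0.5% Methocel (0.1 mL/10 g), starting at a 50 mg/kg screening dose, then graded doses. Pentylenetetrazole 130 mg/kg ip given 30 min later. Ten mice per dose and for controls. Dose preventing flexor-extensor tonic convulsions in 50% of animals read from dose-response curves (ED50).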

| Structure (SMILES) | ED50 [mg/kg] |
| --- | --- |
| CNC1CN(C2c3ccccc3C=Cc3ccccc32)C1 | > 50 |
| CNC1CN(C2c3ccccc3COc3ccc(Cl)cc32)C1 (configuration not stated) | 15.4 |
| CN(C)CCCN1c2ccccc2CCc2ccccc21.Cl [IMIPRAMINE HYDROCHLORIDE] | 19.4 |
| c1ccc2c(c1)CCc1ccccc1C2N1CCNCC1 | > 50 |
| CN(C)C1CN(C2c3ccccc3CSc3ccccc32)C1 (configuration not stated) | 19 |
| OCCN1CCN(C2CN(C3c4ccccc4CCc4ccccc43)C2)CC1 | 31 |
| COc1ccc2c(c1)C(N1CC(N(C)C)C1)c1ccccc1CO2 (configuration not stated) | > 50 |
| C#CC(C)(C)NC1CN(C2c3ccccc3CCc3ccccc32)C1 | 19.6 |
| c1ccc2c(c1)CCc1ccccc1C2N1CC(NC2CCCCC2)C1 | > 50 |
| CNCC1CCN1C1c2ccccc2CCc2ccccc21 (configuration not stated) | > 50 |
| CNC1CN(C2c3ccccc3CCc3ccccc32)C1C (configuration not stated) | 25 |
| CNC1CN(C(c2ccccc2)c2ccccc2)C1 | 9.6 |
| CNC1CN(C2c3ccccc3CCc3ccccc32)C1 | 13.4 |
| CCNC1CN(C2c3ccccc3COc3ccccc32)C1 (configuration not stated) | 25.3 |
| CCNC1CN(C2c3ccccc3CCc3ccccc32)C1 | 16.7 |
| CN(C)C1CN(C2c3ccccc3C3(CC3)c3ccccc32)C1 | 24.3 |
| CN(C(N)=O)C1CN(C2c3ccccc3CCc3ccccc32)C1 | > 12.5 |
| CNC1CN(C2c3ccccc3COc3ccccc32)C1 (configuration not stated) | 21.5 |
| CN(C)C1CN(C2c3ccccc3COc3ccccc32)C1 (configuration not stated) | 28.5 |
| CNC1CCN(C2c3ccccc3CCc3ccccc32)C1 (configuration not stated) | 45 |
| CNC1CN(C2CCCCc3ccccc32)C1 (configuration not stated) | 48 |
| NCC1CN(C2c3ccccc3CCc3ccccc32)C1 | > 50 |
| CNC1(c2ccccc2)CN(C2c3ccccc3CCc3ccccc32)C1 | > 50 |

Test system: not listed separately
Assay: Orientative acute toxicity in po dosed ICEM:CET (SPF Caw) mouse administered via gavage measured for 60 mins after drug dosing by Irwin's test
Assay type: organism-based
Details: ICEM:CET (SPF Caw), in vivo
Outline: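 Male ICEM:CET (SPF Caw) mice, 18-22 g. Oral gavage, suspended or dissolved in 0.5% Methocel at 0.1 mL/10 g body weight. Doses of at least 25, 50, 100, 200, 400 and 800 mg/kg, four animals per dose. Animals were observed closely for 60 min after dosing during Irwin's symptomatologic test, and an approximate LD50 was estimated.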

| Structure (SMILES) | LD50 at 1 h [mg/kg] |
| --- | --- |
| CNC1CN(C2c3ccccc3C=Cc3ccccc32)C1 | 200 |
| CNC1CN(C2c3ccccc3COc3ccc(Cl)cc32)C1 (configuration not stated) | 100 |
| CN(C)CCCN1c2ccccc2CCc2ccccc21.Cl [IMIPRAMINE HYDROCHLORIDE] | 200 |
| c1ccc2c(c1)CCc1ccccc1C2N1CCNCC1 | 50 |
| CN(C)C1CN(C2c3ccccc3CSc3ccccc32)C1 (configuration not stated) | 400 |
| OCCN1CCN(C2CN(C3c4ccccc4CCc4ccccc43)C2)CC1 | 400 |
| COc1ccc2c(c1)C(N1CC(N(C)C)C1)c1ccccc1CO2 (configuration not stated) | 400 |
| C#CC(C)(C)NC1CN(C2c3ccccc3CCc3ccccc32)C1 | > 800 |
| c1ccc2c(c1)CCc1ccccc1C2N1CC(NC2CCCCC2)C1 | 400 |
| CNCC1CCN1C1c2ccccc2CCc2ccccc21 (configuration not stated) | > 800 |
| CNC1CN(C2c3ccccc3CCc3ccccc32)C1C (configuration not stated) | 400 |
| CNC1CN(C(c2ccccc2)c2ccccc2)C1 | 200 |
| CNC1CN(C2c3ccccc3CCc3ccccc32)C1 | 400 |
| CCNC1CN(C2c3ccccc3COc3ccccc32)C1 (configuration not stated) | 200 |
| CCNC1CN(C2c3ccccc3CCc3ccccc32)C1 | 200 |
| CN(C)C1CN(C2c3ccccc3C3(CC3)c3ccccc32)C1 | 200 |
| CN(C(N)=O)C1CN(C2c3ccccc3CCc3ccccc32)C1 | 400 |
| CNC1CN(C2c3ccccc3COc3ccccc32)C1 (configuration not stated) | 200 |
| CN(C)C1CN(C2c3ccccc3COc3ccccc32)C1 (configuration not stated) | 100 |
| CNC1CCN(C2c3ccccc3CCc3ccccc32)C1 (configuration not stated) | 200 |
| CNC1CN(C2CCCCc3ccccc32)C1 (configuration not stated) | 400 |
| NCC1CN(C2c3ccccc3CCc3ccccc32)C1 | 400 |
| CNC1(c2ccccc2)CN(C2c3ccccc3CCc3ccccc32)C1 | > 400 |

Test system: Mus musculus
Assay: Antidepressant activity in po dosed ICEM:CET (SPF Caw) mouse assessed as antagonism of reserpine-induced blepharospasm administered via gavage 30 mins before reserpine challenge measured 1 hr after reserpine treatment
Assay type: functional
Details: Mus musculus, ICEM:CET(SPF Caw), po; read-out: ED50
Outline: (§1)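 Groups of ten male mice (18-22 g), fasted 9 h with water until 2 h pre-test. Oral gavage in 0.5% Methocel at doses below the 25 mg/kg screen, 30 min before reserpine 2.5 mg/kg ip. Blepharospasm scored blind at 1 h, rectal temperature at 4 h. ED50 estimated by eye-fit linear plots on semilogarithmic paper.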

| Structure (SMILES) | ED50 [mg/kg] |
| --- | --- |
| CNC1CN(C2c3ccccc3C=Cc3ccccc32)C1 | > 25 |
| CNC1CN(C2c3ccccc3COc3ccc(Cl)cc32)C1 (configuration not stated) | > 25 |
| CN(C)CCCN1c2ccccc2CCc2ccccc21.Cl [IMIPRAMINE HYDROCHLORIDE] | 1.6 |
| c1ccc2c(c1)CCc1ccccc1C2N1CCNCC1 | 24 |
| CN(C)C1CN(C2c3ccccc3CSc3ccccc32)C1 (configuration not stated) | > 25 |
| OCCN1CCN(C2CN(C3c4ccccc4CCc4ccccc43)C2)CC1 | > 25 |
| COc1ccc2c(c1)C(N1CC(N(C)C)C1)c1ccccc1CO2 (configuration not stated) | > 25 |
| C#CC(C)(C)NC1CN(C2c3ccccc3CCc3ccccc32)C1 | 9 |
| c1ccc2c(c1)CCc1ccccc1C2N1CC(NC2CCCCC2)C1 | > 25 |
| CNCC1CCN1C1c2ccccc2CCc2ccccc21 (configuration not stated) | > 25 |
| CNC1CN(C2c3ccccc3CCc3ccccc32)C1C (configuration not stated) | 9 |
| CNC1CN(C(c2ccccc2)c2ccccc2)C1 | 3.5 |
| CNC1CN(C2c3ccccc3CCc3ccccc32)C1 | 2.9 |
| CCNC1CN(C2c3ccccc3COc3ccccc32)C1 (configuration not stated) | 4.8 |
| CCNC1CN(C2c3ccccc3CCc3ccccc32)C1 | 10 |
| CN(C)C1CN(C2c3ccccc3C3(CC3)c3ccccc32)C1 | 7.2 |
| CN(C(N)=O)C1CN(C2c3ccccc3CCc3ccccc32)C1 | > 12.5 |
| CNC1CN(C2c3ccccc3COc3ccccc32)C1 (configuration not stated) | 2.6 |
| CN(C)C1CN(C2c3ccccc3COc3ccccc32)C1 (configuration not stated) | 5.6 |
| CNC1CCN(C2c3ccccc3CCc3ccccc32)C1 (configuration not stated) | > 25 |
| CNC1CN(C2CCCCc3ccccc32)C1 (configuration not stated) | > 25 |
| NCC1CN(C2c3ccccc3CCc3ccccc32)C1 | > 25 |
| CNC1(c2ccccc2)CN(C2c3ccccc3CCc3ccccc32)C1 | > 25 |

Test system: Mus musculus
Assay: Antidepressant activity in po dosed ICEM:CET (SPF Caw) mouse assessed as antagonism of reserpine-induced hypothermia administered via gavage 30 mins before reserpine challenge measured 4 hrs after reserpine treatment
Assay type: functional
Details: Mus musculus, ICEM:CET(SPF Caw), po; read-out: ED50
Outline: as §1

| Structure (SMILES) | ED50 [mg/kg] |
| --- | --- |
| CNC1CN(C2c3ccccc3C=Cc3ccccc32)C1 | > 25 |
| CNC1CN(C2c3ccccc3COc3ccc(Cl)cc32)C1 (configuration not stated) | > 25 |
| CN(C)CCCN1c2ccccc2CCc2ccccc21.Cl [IMIPRAMINE HYDROCHLORIDE] | 12.3 |
| c1ccc2c(c1)CCc1ccccc1C2N1CCNCC1 | > 25 |
| CN(C)C1CN(C2c3ccccc3CSc3ccccc32)C1 (configuration not stated) | > 25 |
| OCCN1CCN(C2CN(C3c4ccccc4CCc4ccccc43)C2)CC1 | > 25 |
| COc1ccc2c(c1)C(N1CC(N(C)C)C1)c1ccccc1CO2 (configuration not stated) | > 25 |
| C#CC(C)(C)NC1CN(C2c3ccccc3CCc3ccccc32)C1 | > 25 |
| c1ccc2c(c1)CCc1ccccc1C2N1CC(NC2CCCCC2)C1 | > 25 |
| CNCC1CCN1C1c2ccccc2CCc2ccccc21 (configuration not stated) | > 25 |
| CNC1CN(C2c3ccccc3CCc3ccccc32)C1C (configuration not stated) | 10.5 |
| CNC1CN(C(c2ccccc2)c2ccccc2)C1 | > 25 |
| CNC1CN(C2c3ccccc3CCc3ccccc32)C1 | 7.3 |
| CCNC1CN(C2c3ccccc3COc3ccccc32)C1 (configuration not stated) | 22.2 |
| CCNC1CN(C2c3ccccc3CCc3ccccc32)C1 | 12.5 |
| CN(C)C1CN(C2c3ccccc3C3(CC3)c3ccccc32)C1 | 16.5 |
| CN(C(N)=O)C1CN(C2c3ccccc3CCc3ccccc32)C1 | 12.5 |
| CNC1CN(C2c3ccccc3COc3ccccc32)C1 (configuration not stated) | 15 |
| CN(C)C1CN(C2c3ccccc3COc3ccccc32)C1 (configuration not stated) | 23 |
| CNC1CCN(C2c3ccccc3CCc3ccccc32)C1 (configuration not stated) | > 25 |
| CNC1CN(C2CCCCc3ccccc32)C1 (configuration not stated) | > 25 |
| NCC1CN(C2c3ccccc3CCc3ccccc32)C1 | > 25 |
| CNC1(c2ccccc2)CN(C2c3ccccc3CCc3ccccc32)C1 | > 25 |

Test system: Mus musculus
Assay: Antidepressant activity in ICEM:CET (SPF Caw) mouse assessed as antagonism of reserpine-induced hypothermia at 25 mg/kg, po administered via gavage 30 mins before reserpine challenge measured 4 hrs after reserpine treatment
Assay type: functional, organism-based
Set-up: dose 25 mg/kg
Details: not given
Outline: (§2)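 Male mice, 18-22 g, groups of ten, housed the evening before with a 9-h fast and water until 2 h before testing. Gavage dosing at 25 mg/kg in 0.5% Methocel, 30 min before reserpine 2.5 mg/kg ip in 0.5% acetic acid. Read blind: blepharospasm scored (Rubin scale) at 1 h, rectal thermocouple temperature at 4 h.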

| Structure (SMILES) | Activity |
| --- | --- |
| CC(C)(C)N1CC(N2c3ccccc3CCc3ccc(Cl)cc32)C1 | inactive |
| CC(C)(C)N1CC(N2c3ccccc3C=Cc3ccccc32)C1 | inactive |
| c1ccc2c(c1)COc1ccccc1N2C1CNC1 | inactive |
| CC(C)N1CC(CN2c3ccccc3COc3ccccc32)C1 | inactive |
| c1ccc2c(c1)CCc1ccccc1N2CC1CNC1 | inactive |

Test system: Mus musculus
Assay: Antidepressant activity in ICEM:CET (SPF Caw) mouse assessed as antagonism of reserpine-induced blepharospasm at 25 mg/kg, po administered via gavage 30 mins before reserpine challenge measured 1 hr after reserpine treatment
Assay type: functional, organism-based
Set-up: dose 25 mg/kg
Details: not given
Outline: as §2

| Structure (SMILES) | Activity |
| --- | --- |
| CC(C)(C)N1CC(N2c3ccccc3CCc3ccc(Cl)cc32)C1 | inactive |
| CC(C)(C)N1CC(N2c3ccccc3C=Cc3ccccc32)C1 | inactive |
| c1ccc2c(c1)COc1ccccc1N2C1CNC1 | inactive |
| CC(C)N1CC(CN2c3ccccc3COc3ccccc32)C1 | inactive |
| c1ccc2c(c1)CCc1ccccc1N2CC1CNC1 | inactive |
